High-throughput results (PubChem BioAssay)
A selection: hits, their analogues and other compounds. The true share with any hit is near 2.2%.
CAL PDZ FP-1 = CAL PDZ (human) peptide binding inhibition | purified CAL PDZ, TMR-peptide fluorescence polarization, 1 h | Q9HD26 | 300,000 tested, 0.92% active | inhibition, % at 24.9 µM;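 active = mean inhibition of at least 30% with at least half of replicates also reaching 30%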
CAL PDZ FP-2 = blocks peptide binding to human CAL PDZ domain | Q9HD26 | purified CAL PDZ, TMR-peptide fluorescence polarization, 1 h | inhibition, % at 20 µM | 330,000 tested, 0.02% active;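 active = highest replicate inhibition of at least 40%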
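Material: tagged CAL PDZ domain; buffer or medium: 25 mM sodium phosphate pH 7.4, 150 mM NaCl, TCEP, IgG, Thesit; compound dosing: single point, 20 µM; schedule: 1 h incubation at room temperature before polarization reading; measured by: FP readout, S and P plane fluorescence; read-out basis: percent inhibition from loss of millipolarization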
dFosB act = activators of mouse delta FosB homodimer. AID 493131. P13346. 340,000 tested, 0.99% active. purified delta FosB, TAMRA-CDK5 oligo fluorescence polarization; percent of positive-control signal above neutral wells. activation, % at 25 µM;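 active = mean activation above about 17%, with every replicate also reaching it, limit read from the data, passing the limit was not always enough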
Target sequence (P13346 whole entry, looked up): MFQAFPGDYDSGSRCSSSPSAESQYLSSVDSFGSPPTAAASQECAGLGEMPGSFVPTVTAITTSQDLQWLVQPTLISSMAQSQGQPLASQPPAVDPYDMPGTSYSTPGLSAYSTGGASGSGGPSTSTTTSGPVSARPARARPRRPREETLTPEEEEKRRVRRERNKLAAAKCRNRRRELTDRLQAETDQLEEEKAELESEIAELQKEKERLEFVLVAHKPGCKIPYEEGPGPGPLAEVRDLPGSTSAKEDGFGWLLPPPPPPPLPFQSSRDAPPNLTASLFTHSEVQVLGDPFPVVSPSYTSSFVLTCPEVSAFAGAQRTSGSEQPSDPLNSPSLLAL
Rtt109 HAT inh = blocks Candida albicans Rtt109/Vps75 acetyltransferase activity | Q5AAJ8 | inhibition, % at 34.9 µM | 330,000 tested, 0.16% active | purified Rtt109/Vps75, ThioGlo CoA-SH fluorescence, 4 h;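 active = inhibition of at least 50% in every replicate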
DYRK1A inh = Dyrk1A (rat) kinase inhibition | Q63470 | ADP-Glo luminescence, NFATc1 peptide | inhibition, % at 12.5 µM | 310,000 tested, 0.43% active | AID 504441; in the data active = inhibition above about 50%
CDK5 p35 inh = blocks human CDK5/p35 kinase activity. Q00535+Q15078. Recombinant CDK5/p35, ADP-Glo luminescence, 60 min. inhibition, % at 10 µM. 330,000 tested, 0.01% active;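 active = highest replicate inhibition of at least 50% and at least 75% of replicates reaching 50%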
Numbers stand for hits; – = inactive; ? = inconclusive; · = no result given; + = active, no number.

SMILES	CAL PDZ FP-1	CAL PDZ FP-2	dFosB act	Rtt109 HAT inh	DYRK1A inh	CDK5 p35 inh
CCN1CCN(c2ncc3c(n2)CC(c2cc(OC)c(OC)c(OC)c2)CC3=O)CC1 (stereo not given)	49.6	–	–	–	–	–
O=C1CN(O)C=C2N=c3ccccc3=C2N1c1ccc([N+](=O)[O-])cc1	76.6	–	–	–	–	–
NNC(=O)C(=O)Nc1ccc(O)cc1	–	–	–	–	–	–
O=C(c1ccccc1F)N(Cc1ccc2c(c1)OCO2)Cc1cc2cc3c(cc2n2nnnc12)OCO3	–	–	–	–	–	–
COc1ccc(N(CC(=O)N2CCCCCC2)S(=O)(=O)c2ccc(OC)c(OC)c2)cc1	51.2	–	–	–	–	–
CCC(C)[C@H]1CNCCN1CC1(c2ccccc2)CC1 (stereo not given in full)	–	–	–	–	–	–
O=C(CSc1nnnn1-c1cccc(O)c1)NC1CC1	–	–	–	–	–	–
O=C(NCC(c1ccco1)N1CCN(c2ccccc2)CC1)C(=O)NC1CCCCC1 (stereo not given)	35.5	–	–	–	–	–
O=C(NC1CCCCC1)N1CCN(c2nc(-c3ccccc3)cs2)CC1	59	–	–	–	–	–
O=C(Nc1nnc(CSCc2ccc(F)cc2)s1)c1cccc([N+](=O)[O-])c1	–	–	–	–	52.6	–
CC(C)(C)CN1CCNC(=O)C1CC(=O)NCCc1ccccc1C(F)(F)F (stereo not given)	·	–	–	–	–	–
S=C(Nc1ccc(Cl)cc1)Nc1cccc2cnccc12	–	–	–	–	–	–
Cc1cccc(OCC(=O)N2CCCc3ccccc32)c1	71.4	–	–	–	–	–
CCNC(=O)NC(=O)CSc1nnc(-c2c[nH]c3ccccc23)o1	–	–	–	51.0	–	–
Cc1ccc(C(=O)O)cc1NCc1ccncc1	·	–	–	–	–	–
COc1ccc(C(C(=O)NC2CCCCC2)N(C(=O)c2ccco2)c2ccccc2C(C)=O)cc1 (stereo not given)	–	–	–	–	–	–
COc1ccc(OCC(=O)Nc2ccccc2C(=O)N2CCOCC2)cc1	51.2	–	–	–	–	–
COc1ccc(/C=N/N=C2/NC(=O)C(CC(=O)NC(N)=O)S2)cc1 (stereo not given)	49.1	–	19.1	–	–	–
O=C(O)/C=C/C(=O)Nc1ccc(S(=O)(=O)N2CCCC2)cc1	–	–	–	64	–	–
Cc1ccc(NS(=O)(=O)c2ccc3[nH]c(=O)c(=O)[nH]c3c2)cc1Cl	–	–	–	–	–	–
Cc1cc(C)nc(NCC(O)CNc2ccccc2C)n1 (stereo not given)	62	–	–	–	–	–
CCC1Oc2ccc(C)cc2N(CC(=O)NCCCN2CCCC2)C1=O (stereo not given)	36	–	–	–	–	–
COc1ccc(S(=O)(=O)N2CCN(CC(=O)NC3CC3)CC2)cc1	–	–	–	–	–	–
COc1cccc2sc(N(CCN(C)C)C(=O)/C=C/c3cccs3)nc12	–	–	–	–	·	–
Cc1ccc2c(c1)C1CC(C)(O2)N(c2cccc(C(=O)NC3CCN(Cc4ccccc4)CC3)c2)C(=O)N1 (stereo not given)	–	–	–	–	–	–
SMILES	CAL PDZ FP-1	CAL PDZ FP-2	dFosB act	Rtt109 HAT inh	DYRK1A inh	CDK5 p35 inh
O=C(CCCn1c(=O)[nH]c2cc(Cl)ccc2c1=O)NC1CCCCCCC1	53	–	–	–	–	·
O=C(O)c1c2c(nc3ccccc13)/C(=C/c1ccccc1[N+](=O)[O-])CCC2	–	–	–	–	–	–
COc1ccc(C)c2sc(N(CCN(C)C)C(=O)/C=C/c3cccs3)nc12	–	–	78.4	–	–	–
CCCC(=O)NCCc1ccc(S(N)(=O)=O)cc1	–	–	–	–	–	–
Cc1ccc(/C=N/NC(=O)c2nnn(-c3nonc3N)c2CNc2ccccc2)cc1	–	–	–	–	–	–
COCCNc1nc(-c2cc(C)n(CCc3ccc(OC)cc3)c2C)cs1	·	–	–	–	–	–
Cc1nc2cc3ccccc3cc2n1C	–	–	–	–	–	–
CC(=O)N1CCC(=NNC(=O)c2cc3ccccc3cc2O)CC1	55.3	–	–	–	–	–
CCn1nc(C)c(NC(=O)/C=C/c2ccc(OC)c(COc3ccc(Cl)cc3Br)c2)c1C	–	–	207.2	·	–	–
OCCNc1ncnc2c1c(-c1ccccc1)c(-c1ccccc1)n2Cc1ccco1	65.8	–	–	–	–	–
CCC(C)Sc1cccc(-c2nc3cc(C)ccn3c2NC2CCCCC2)c1 (stereo not given)	–	–	–	–	–	–
CC(c1ccccc1)n1c(N2CCNCC2)nc2c1c(=O)[nH]c(=O)n2C (stereo not given)	–	–	–	64.9	–	–
O=C(NNC(=O)c1cccc(S(=O)(=O)N2CCc3ccccc32)c1)c1ccccc1	–	–	–	–	·	–
COc1ccc(N(CC(=O)NCCSc2ccc(C)cc2)S(=O)(=O)c2ccccc2)c(OC)c1	40.3	–	–	–	–	–
CCn1nc(C)c(CN2CCc3c([nH]c4ccccc34)C2c2ccc(F)c(OC)c2)c1C (stereo not given)	–	–	–	–	–	–
O=C(NCC(=O)N1CCN(c2ccccc2F)CC1)c1ccco1	70.9	–	–	–	–	–
Cc1ccc2nc(NC(=O)c3ccc(NS(=O)(=O)c4cccs4)cc3)sc2c1	–	–	?	–	–	–
CCN1C(=O)/C(=C/C=C2\N(CC)c3cc(S(=O)(=O)N(C)C)ccc3N2c2ccccc2)SC1=S	–	–	91.2	–	–	–
Cc1nn(C)c(Sc2ccccc2N)c1[N+](=O)[O-]	–	–	–	153	–	–
CSc1ccccc1C(=O)Nc1ccc2c(c1)CCC2	68.1	–	–	–	–	–
O=C(CCN1C(=O)/C(=C/c2ccc(F)cc2)SC1=S)Nc1cccnc1	–	–	19	–	–	–
CC[C@]12c3[nH]c4cc(CCC(=O)N(C)C)ccc4c3CCN1C(=O)[C@@H](CC(=O)NCCCOC)C[C@@H]2C(=O)N1CCN(C(=O)C2CC2)CC1	31.8	–	–	–	–	–
CC(NC(=O)C(=O)N/N=C\c1ccc([N+](=O)[O-])cc1)c1ccccc1 (stereo not given)	39.9	–	–	·	–	–
COc1ccc(C(=O)NCC(=O)NCc2ccncc2)cc1	124.4	–	–	–	–	–
COc1ccc(C)cc1S(=O)(=O)N1CCCC(C(=O)NC2CC2)C1 (stereo not given)	36	–	–	–	–	–
